Results taken from ChEMBL document CHEMBL4354828, “Discovery of Taniborbactam (VNRX-5133): A Broad-Spectrum Serine- and Metallo-β-lactamase Inhibitor for Carbapenem-Resistant Bacterial Infections” (J Med Chem, 2020).
Values after ≈ are worked out from the molar mass of the structure shown.

Columns and labels:
[1] = Inhibition of bacterial KPC-2 using imipenem as substrate preincubated for 15 mins followed by susbtrate addition and measured after 10 mins by spectrophotometric method; design: species or system Bacteria
[2] = Inhibition of bacterial NDM-1 using cefepime as substrate preincubated for 15 mins followed by susbtrate addition and measured after 10 mins by spectrophotometric method; design: species or system Bacteria
[3] = Inhibition of bacterial OXA-1 using nitrocefin as substrate preincubated for 15 mins followed by susbtrate addition and measured after 10 mins by spectrophotometric method; design: species or system Bacteria
[4] = Inhibition of bacterial OXA-48 using nitrocefin as substrate preincubated for 15 mins followed by susbtrate addition and measured after 10 mins by spectrophotometric method; design: species or system Bacteria
[5] = Inhibition of bacterial CTX-M-15 using cefotaxime as substrate preincubated for 15 mins followed by susbtrate addition and measured after 10 mins by spectrophotometric method; design: species or system Bacteria
[6] = Inhibition of bacterial CMY-2 using nitrocefin as substrate preincubated for 15 mins followed by susbtrate addition and measured after 10 mins by spectrophotometric method; design: species or system Bacteria
[7] = Inhibition of bacterial IMP-1 using nitrocefin as substrate preincubated for 15 mins followed by susbtrate addition and measured after 10 mins by spectrophotometric method; design: species or system Bacteria
[8] = Inhibition of bacterial VIM-2 using nitrocefin as substrate preincubated for 15 mins followed by susbtrate addition and measured after 10 mins by spectrophotometric method; design: species or system Bacteria
In short: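 Purified β-lactamase inhibition. IC50 values are the average of duplicates unless otherwise indicated.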

[9] = test system: Klebsiella pneumoniae; test: Inhibition of KPC-2/SHV12/TEM-1 in Klebsiella pneumoniae CDC-0361 assessed as piperacillin antibacterial activity at 16 ug/ml after 16 to 20 hrs by CLSI-based microbroth dilution method (Rvb > […] ug/ml)
[10] = test system: Klebsiella pneumoniae; test: Inhibition of OXA-232/OXA-9/TEM-1A/CTX-M-15/OXA-1 in Klebsiella pneumoniae CDC-0066 assessed as cefepime antibacterial activity at 8 ug/ml after 16 to 20 hrs by CLSI-based microbroth dilution method (Rvb > […] ug/ml)
[11] = test system: Klebsiella pneumoniae; test: Inhibition of KPC-2 in Klebsiella pneumoniae assessed as meropenem antibacterial activity at 4 ug/ml after 16 to 20 hrs by CLSI-based microbroth dilution method (Rvb >= […] ug/ml)
[12] = biological target: Beta-lactamase VIM-2 (Pseudomonas aeruginosa) (UniProt Q9K2N0); test: Inhibition of VIM-2 in Pseudomonas aeruginosa assessed as meropenem antibacterial activity at 4 ug/ml after 16 to 20 hrs by CLSI-based microbroth dilution method (Rvb >= […] ug/ml)
[13] = test system: Escherichia coli; test: Inhibition of NDM-1/CMY-6/OXA-1 in Escherichia coli CDC-0055 assessed as cefepime antibacterial activity at 8 ug/ml after 16 to 20 hrs by CLSI-based microbroth dilution method
In short: (§1)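 MDR β-lactamase-producing Gram-negative clinical isolates. […] MIC was reported as the inhibitor concentration that restores the partner's antibacterial activity.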

[14] = test system: Klebsiella pneumoniae ATCC BAA-1705; test: Inhibition of KPC-2 in Klebsiella pneumoniae ATCC BAA 1705 assessed as piperacillin antibacterial activity at 16 ug/ml after 16 to 20 hrs by CLSI-based microbroth dilution method (Rvb > […] ug/ml)
[15] = test system: Pseudomonas aeruginosa; test: Inhibition of VIM in Pseudomonas aeruginosa CDC-0457 assessed as meropenem antibacterial activity at 4 ug/ml after 16 to 20 hrs by CLSI-based microbroth dilution method
[16] = test system: Escherichia coli; test: Inhibition of NDM-1/CMY-6/OXA-1 in Escherichia coli CDC-0055 assessed as piperacillin antibacterial activity at 16 ug/ml after 16 to 20 hrs by CLSI-based microbroth dilution method; in short: as §1
[17] = test system: Escherichia coli; test: Inhibition of NDM in Escherichia coli CDC-0452 assessed as meropenem antibacterial activity at 4 ug/ml after 16 to 20 hrs by CLSI-based microbroth dilution method (reference value: […] ug/ml)
[18] = test system: Pseudomonas aeruginosa; test: Inhibition of KPC-2/PDC-42 in Pseudomonas aeruginosa CDC-0356 assessed as meropenem antibacterial activity at 4 ug/ml after 16 to 20 hrs by CLSI-based microbroth dilution method (reference value: […] ug/ml)
[19] = test system: Pseudomonas aeruginosa; test: Inhibition of VIM in Pseudomonas aeruginosa CDC-0457 assessed as cefepime antibacterial activity at 8 ug/ml after 16 to 20 hrs by CLSI-based microbroth dilution method
[20] = test system: Pseudomonas aeruginosa; test: Inhibition of VIM in Pseudomonas aeruginosa CDC-0457 assessed as piperacillin antibacterial activity at 16 ug/ml after 16 to 20 hrs by CLSI-based microbroth dilution method
[21] = test system: Pseudomonas aeruginosa; test: Inhibition of KPC-2/PDC-42 in Pseudomonas aeruginosa CDC-0356 assessed as piperacillin antibacterial activity at 16 ug/ml after 16 to 20 hrs by CLSI-based microbroth dilution method (Rvb > […] ug/ml)
[22] = test system: Klebsiella pneumoniae; test: Inhibition of VIM-4 in Klebsiella pneumoniae assessed as meropenem antibacterial activity at 4 ug/ml after 16 to 20 hrs by CLSI-based microbroth dilution method (Rvb >= […] ug/ml)
[23] = test system: Klebsiella pneumoniae ATCC BAA-1705; test: Inhibition of KPC-2 in Klebsiella pneumoniae ATCC BAA 1705 assessed as cefepime antibacterial activity at 8 ug/ml after 16 to 20 hrs by CLSI-based microbroth dilution method; in short: as §1
[24] = test system: Klebsiella pneumoniae ATCC BAA-1705; test: Inhibition of KPC-2 in Klebsiella pneumoniae ATCC BAA 1705 assessed as meropenem antibacterial activity at 4 ug/ml after 16 to 20 hrs by CLSI-based microbroth dilution method (reference value: […] ug/ml)
[25] = test system: Klebsiella pneumoniae; test: Inhibition of OXA-232/OXA-9/TEM-1A/CTX-M-15/OXA-1 in Klebsiella pneumoniae CDC-0066 assessed as piperacillin antibacterial activity at 16 ug/ml after 16 to 20 hrs by CLSI-based microbroth dilution method (Rvb > […] ug/ml)
[26] = test system: Klebsiella pneumoniae; test: Inhibition of OXA-232/OXA-9/TEM-1A/CTX-M-15/OXA-1 in Klebsiella pneumoniae CDC-0066 assessed as meropenem antibacterial activity at 4 ug/ml after 16 to 20 hrs by CLSI-based microbroth dilution method (reference value: […] ug/ml)
[27] = test system: Klebsiella pneumoniae; test: Inhibition of OXA-48 in Klebsiella pneumoniae assessed as meropenem antibacterial activity at 4 ug/ml after 16 to 20 hrs by CLSI-based microbroth dilution method (Rvb >= […] ug/ml)
[28] = test system: Escherichia coli; test: Inhibition of NDM-1/CMY-6/OXA-1 in Escherichia coli CDC-0055 assessed as meropenem antibacterial activity at 4 ug/ml after 16 to 20 hrs by CLSI-based microbroth dilution method (reference value: […] ug/ml)
[29] = test system: Klebsiella pneumoniae; test: Inhibition of VIM-27/CTX-M-15/SHV-11/OXA-1 in Klebsiella pneumoniae CDC-0040 assessed as piperacillin antibacterial activity at 16 ug/ml after 16 to 20 hrs by CLSI-based microbroth dilution method
[30] = test system: Klebsiella pneumoniae; test: Inhibition of VIM-27/CTX-M-15/SHV-11/OXA-1 in Klebsiella pneumoniae CDC-0040 assessed as meropenem antibacterial activity at 4 ug/ml after 16 to 20 hrs by CLSI-based microbroth dilution method
[31] = test system: Klebsiella pneumoniae; test: Inhibition of VIM-27/CTX-M-15/SHV-11/OXA-1 in Klebsiella pneumoniae CDC-0040 assessed as cefepime antibacterial activity at 8 ug/ml after 16 to 20 hrs by CLSI-based microbroth dilution method
[32] = test system: Pseudomonas aeruginosa; test: Inhibition of KPC-2/PDC-42 in Pseudomonas aeruginosa CDC-0356 assessed as cefepime antibacterial activity at 8 ug/ml after 16 to 20 hrs by CLSI-based microbroth dilution method (Rvb > […] ug/ml)
[33] = test system: Escherichia coli; test: Inhibition of NDM in Escherichia coli CDC-0452 assessed as cefepime antibacterial activity after 16 to 20 hrs by CLSI-based microbroth dilution method (reference value: […] ug/ml)
[34] = test system: Klebsiella pneumoniae; test: Inhibition of KPC-2/SHV12/TEM-1 in Klebsiella pneumoniae CDC-0361 assessed as cefepime antibacterial activity at 8 ug/ml after 16 to 20 hrs by CLSI-based microbroth dilution method (reference value: […] ug/ml)
[35] = test system: Escherichia coli; test: Inhibition of NDM in Escherichia coli CDC-0452 assessed as piperacillin antibacterial activity at 16 ug/ml after 16 to 20 hrs by CLSI-based microbroth dilution method (Rvb > […] ug/ml)
[36] = Inhibition of bacterial AmpC using nitrocefin as substrate preincubated for 15 mins followed by susbtrate addition and measured after 10 mins by spectrophotometric method; design: species or system Bacteria
[37] = test system: Klebsiella pneumoniae; test: Inhibition of KPC-2/SHV12/TEM-1 in Klebsiella pneumoniae CDC-0361 assessed as meropenem antibacterial activity at 4 ug/ml after 16 to 20 hrs by CLSI-based microbroth dilution method (reference value: […] ug/ml)

SMILES | IC50 [1] [nM] | IC50 [4] [nM] | IC50 [8] [nM] | MIC [9] [µg/mL] | MIC [10] [µg/mL] | MIC [13] [µg/mL] | MIC [14] [µg/mL] | MIC [15] [µg/mL] | MIC [16] [µg/mL] | MIC [17] [µg/mL] | MIC [18] [µg/mL] | MIC [19] [µg/mL] | MIC [20] [µg/mL] | MIC [21] [µg/mL] | MIC [23] [µg/mL] | MIC [24] [ng/mL] | MIC [25] [µg/mL] | MIC [26] [µg/mL] | MIC [28] [µg/mL] | MIC [29] [µg/mL] | also measured
O=C(O)[C@H]1/C(=C/CO)O[C@@H]2CC(=O)N21 [CLAVULANIC ACID] | 1800 | 30000 | > 100000 |  |  |  |  |  |  |  |  |  |  |  |  |  |  |  |  |  | IC50 [2]: > 100 µM; IC50 [3]: 120 nM; IC50 [5]: 40 nM; IC50 [6]: > 100 µM; IC50 [7]: > 100 µM
NCc1ccc(CC(=O)N[C@H]2Cc3cccc(C(=O)O)c3OB2O)cc1 | 40 | 1800 | 270 | 0.5 (≈ 1.41 µM) | 4 (≈ 11.3 µM) | 4 (≈ 11.3 µM) | 2 (≈ 5.65 µM) | > 16 | 16 (≈ 45.2 µM) | 2 (≈ 5.65 µM) | 1 (≈ 2.82 µM) | 8 (≈ 22.6 µM) | > 16 | 2 (≈ 5.65 µM) | 0.06 (≈ 0.169 µM) | 7.9 (≈ 0.0223 µM) | > 16 | 4 (≈ 11.3 µM) | 1 (≈ 2.82 µM) | > 16 | MIC [11]: 0.5 µg/mL (≈ 1.41 µM); MIC [12]: 8 µg/mL (≈ 22.6 µM); MIC [22]: 4 µg/mL (≈ 11.3 µM); MIC [27]: 1 µg/mL (≈ 2.82 µM); MIC [30]: > 16 µg/mL; MIC [31]: > 16 µg/mL; MIC [32]: 2 µg/mL (≈ 5.65 µM); MIC [33]: 2 µg/mL (≈ 5.65 µM); MIC [34]: 7.9 ng/mL (≈ 0.0223 µM); MIC [35]: 8 µg/mL (≈ 22.6 µM); IC50 [36]: 12 nM; MIC [37]: 7.9 ng/mL (≈ 0.0223 µM)
CC(=O)N[C@H]1Cc2cccc(C(=O)O)c2OB1O |  |  |  | 2 (≈ 8.03 µM) | 1 (≈ 4.02 µM) | > 16 | 2 (≈ 8.03 µM) | > 16 | > 16 | 8 (≈ 32.1 µM) | 2 (≈ 8.03 µM) | > 16 | > 16 | 2 (≈ 8.03 µM) | 0.0079 (≈ 0.0317 µM) | 7.9 (≈ 0.0317 µM) | > 16 | 2 (≈ 8.03 µM) | 16 (≈ 64.2 µM) | > 16 | MIC [30]: > 16 µg/mL; MIC [31]: > 16 µg/mL; MIC [32]: 2 µg/mL (≈ 8.03 µM); MIC [33]: 8 µg/mL (≈ 32.1 µM); MIC [34]: 7.9 ng/mL (≈ 0.0317 µM); MIC [35]: > 16 µg/mL; MIC [37]: 7.9 ng/mL (≈ 0.0317 µM)
N[C@H]1CC[C@H](CC(=O)N[C@H]2Cc3cccc(C(=O)O)c3OB2O)CC1 | 30 | 2240 | 150 | 2 (≈ 5.78 µM) | 4 (≈ 11.6 µM) | > 16 | 4 (≈ 11.6 µM) | > 16 | > 16 | 8 (≈ 23.1 µM) | 4 (≈ 11.6 µM) | 2 (≈ 5.78 µM) | > 16 | 4 (≈ 11.6 µM) | 0.125 (≈ 0.361 µM) | 15 (≈ 0.0433 µM) | > 16 | 8 (≈ 23.1 µM) | 8 (≈ 23.1 µM) | > 16 | MIC [11]: 2 µg/mL (≈ 5.78 µM); MIC [12]: 2 µg/mL (≈ 5.78 µM); MIC [22]: 2 µg/mL (≈ 5.78 µM); MIC [27]: 2 µg/mL (≈ 5.78 µM); MIC [30]: > 16 µg/mL; MIC [31]: > 16 µg/mL; MIC [32]: 4 µg/mL (≈ 11.6 µM); MIC [33]: 4 µg/mL (≈ 11.6 µM); MIC [34]: 15 ng/mL (≈ 0.0433 µM); MIC [35]: > 16 µg/mL; IC50 [36]: 30 nM; MIC [37]: 15 ng/mL (≈ 0.0433 µM)
